How the values were obtained:
Hepatitis C virus [1] = experiment: Antiviral activity against HCV infected in human hepatoma cells; format: functional, organism-based, Hepacivirus hominis
Hepatitis C virus [2] = experiment: Inhibition of HCV subtype 1b NS5B Cdelta21 RNA dependent RNA polymerase expressed in Escherichia coli JM109 assessed as inhibition of [alpha32P]CTP incorporation after 1 hr by scintillation assay; design: species or system Hepatitis C virus subtype 1b; settings: JM 109, 1 h
[3] = AUC (0 to 24 hrs) in rat at 10 mg/kg, po; format: ADME, organism-based; design: time < 24 hr, dose 10 mg/kg, route oral; settings: plasma
Cytochrome P450 3A4 [4] = target: T1, Cytochrome P450 3A4 (Homo sapiens, UniProt P08684); experiment: Inhibition of CYP3A4 co-incubated with substrate; format: ADME
T1 sequence (P08684 whole entry): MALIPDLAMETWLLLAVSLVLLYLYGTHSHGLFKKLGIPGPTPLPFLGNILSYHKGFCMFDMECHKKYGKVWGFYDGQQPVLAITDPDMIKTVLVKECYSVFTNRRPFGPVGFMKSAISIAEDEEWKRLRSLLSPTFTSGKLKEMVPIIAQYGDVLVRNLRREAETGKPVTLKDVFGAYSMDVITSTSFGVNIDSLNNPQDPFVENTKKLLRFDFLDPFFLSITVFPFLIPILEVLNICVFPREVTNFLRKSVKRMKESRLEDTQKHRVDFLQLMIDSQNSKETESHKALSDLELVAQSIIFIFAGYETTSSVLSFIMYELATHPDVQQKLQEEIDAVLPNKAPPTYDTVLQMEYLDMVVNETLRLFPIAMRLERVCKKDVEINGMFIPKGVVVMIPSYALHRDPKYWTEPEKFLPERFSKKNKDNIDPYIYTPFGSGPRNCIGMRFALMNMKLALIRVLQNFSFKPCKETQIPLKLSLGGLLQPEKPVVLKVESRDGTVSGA

Cytochrome P450 2D6 [5] = target: T2, Cytochrome P450 2D6 (Homo sapiens, UniProt P10635); experiment: Inhibition of CYP2D6 co-incubated with substrate; format: ADME
T2 sequence (P10635 whole entry): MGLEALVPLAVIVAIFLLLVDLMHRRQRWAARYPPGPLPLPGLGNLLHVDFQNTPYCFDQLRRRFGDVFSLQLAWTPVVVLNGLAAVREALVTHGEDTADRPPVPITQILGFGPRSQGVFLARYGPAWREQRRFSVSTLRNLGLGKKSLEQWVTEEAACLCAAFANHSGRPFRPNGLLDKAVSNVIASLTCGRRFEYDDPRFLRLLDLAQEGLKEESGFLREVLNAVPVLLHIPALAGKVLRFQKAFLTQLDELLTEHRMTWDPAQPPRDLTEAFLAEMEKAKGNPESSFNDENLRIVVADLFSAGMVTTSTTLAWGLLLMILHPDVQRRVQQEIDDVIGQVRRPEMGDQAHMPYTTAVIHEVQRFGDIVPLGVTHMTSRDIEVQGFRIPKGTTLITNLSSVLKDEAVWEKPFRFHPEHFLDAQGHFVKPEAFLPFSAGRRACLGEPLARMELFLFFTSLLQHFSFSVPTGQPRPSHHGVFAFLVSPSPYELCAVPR

Cytochrome P450 2C19 [6] = target: T3, Cytochrome P450 2C19 (Homo sapiens, UniProt P33261); experiment: Inhibition of CYP2C19 co-incubated with substrate; format: ADME
T3 sequence (P33261 whole entry): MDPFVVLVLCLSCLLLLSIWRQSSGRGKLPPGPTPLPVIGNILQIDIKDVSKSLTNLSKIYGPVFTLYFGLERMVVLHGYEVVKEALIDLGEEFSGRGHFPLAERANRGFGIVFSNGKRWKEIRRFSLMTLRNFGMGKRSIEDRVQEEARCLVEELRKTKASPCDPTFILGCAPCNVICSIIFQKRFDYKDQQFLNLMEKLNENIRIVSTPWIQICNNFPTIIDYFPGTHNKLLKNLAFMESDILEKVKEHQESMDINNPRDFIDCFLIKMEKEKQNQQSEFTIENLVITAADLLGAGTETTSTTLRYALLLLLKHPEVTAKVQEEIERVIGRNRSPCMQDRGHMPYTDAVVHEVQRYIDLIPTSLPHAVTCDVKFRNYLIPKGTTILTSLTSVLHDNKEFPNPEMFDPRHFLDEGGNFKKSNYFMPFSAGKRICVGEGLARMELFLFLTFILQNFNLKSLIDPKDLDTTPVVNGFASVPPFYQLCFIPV

Cytochrome P450 2C9 [7] = target: T4, Cytochrome P450 2C9 (Homo sapiens, UniProt P11712); experiment: Inhibition of CYP2C9 preincubated prior to substrate addition; format: ADME
T4 sequence (P11712 whole entry): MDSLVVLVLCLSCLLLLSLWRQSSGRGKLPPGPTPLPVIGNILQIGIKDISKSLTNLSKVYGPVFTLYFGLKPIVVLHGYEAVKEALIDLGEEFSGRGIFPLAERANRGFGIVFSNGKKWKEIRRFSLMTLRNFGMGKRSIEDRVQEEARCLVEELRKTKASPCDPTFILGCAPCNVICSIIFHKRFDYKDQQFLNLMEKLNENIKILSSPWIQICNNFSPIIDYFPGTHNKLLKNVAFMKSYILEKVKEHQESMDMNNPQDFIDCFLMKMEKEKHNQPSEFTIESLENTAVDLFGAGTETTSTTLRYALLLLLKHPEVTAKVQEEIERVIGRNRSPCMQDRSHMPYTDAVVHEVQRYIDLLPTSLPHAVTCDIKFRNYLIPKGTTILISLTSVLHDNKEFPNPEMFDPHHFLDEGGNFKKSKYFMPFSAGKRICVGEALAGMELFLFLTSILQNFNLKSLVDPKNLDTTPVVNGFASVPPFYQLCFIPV

Cytochrome P450 2C9 [8] = target: T4, Cytochrome P450 2C9; experiment: Inhibition of CYP2C9 co-incubated with substrate; format: ADME
[9] = Clearance in human hepatocytes assessed per million cells; format: ADME, cell-based, Hepatocyte; settings: read-out: CLH
Cytochrome P450 2C19 [10] = target: T3, Cytochrome P450 2C19; experiment: Inhibition of CYP2C19 preincubated prior to substrate addition; format: ADME
[11] = Permeability from apical to basal side of human Caco2 cells; format: ADME, cell-based; settings: Caco-2, read-out: permeability
Cytochrome P450 3A4 [12] = target: T1, Cytochrome P450 3A4; experiment: Inhibition of CYP3A4 preincubated prior to substrate addition; format: ADME
[13] = AUC (0 to 24 hrs) in dog at 2 mg/kg, po; format: ADME, organism-based, Canis lupus familiaris; design: time < 24 hr, dose 2 mg/kg, route oral; settings: plasma
Cytochrome P450 2D6 [14] = target: T2, Cytochrome P450 2D6; experiment: Inhibition of CYP2D6 preincubated prior to substrate addition; format: ADME
[15] = target: Voltage-gated inwardly rectifying potassium channel KCNH2 (Homo sapiens, UniProt Q12809); experiment: Inhibition of human ERG at 10 uM by efflux assay
Chain of Voltage-gated inwardly rectifying potassium channel KCNH2 (Q12809 whole entry): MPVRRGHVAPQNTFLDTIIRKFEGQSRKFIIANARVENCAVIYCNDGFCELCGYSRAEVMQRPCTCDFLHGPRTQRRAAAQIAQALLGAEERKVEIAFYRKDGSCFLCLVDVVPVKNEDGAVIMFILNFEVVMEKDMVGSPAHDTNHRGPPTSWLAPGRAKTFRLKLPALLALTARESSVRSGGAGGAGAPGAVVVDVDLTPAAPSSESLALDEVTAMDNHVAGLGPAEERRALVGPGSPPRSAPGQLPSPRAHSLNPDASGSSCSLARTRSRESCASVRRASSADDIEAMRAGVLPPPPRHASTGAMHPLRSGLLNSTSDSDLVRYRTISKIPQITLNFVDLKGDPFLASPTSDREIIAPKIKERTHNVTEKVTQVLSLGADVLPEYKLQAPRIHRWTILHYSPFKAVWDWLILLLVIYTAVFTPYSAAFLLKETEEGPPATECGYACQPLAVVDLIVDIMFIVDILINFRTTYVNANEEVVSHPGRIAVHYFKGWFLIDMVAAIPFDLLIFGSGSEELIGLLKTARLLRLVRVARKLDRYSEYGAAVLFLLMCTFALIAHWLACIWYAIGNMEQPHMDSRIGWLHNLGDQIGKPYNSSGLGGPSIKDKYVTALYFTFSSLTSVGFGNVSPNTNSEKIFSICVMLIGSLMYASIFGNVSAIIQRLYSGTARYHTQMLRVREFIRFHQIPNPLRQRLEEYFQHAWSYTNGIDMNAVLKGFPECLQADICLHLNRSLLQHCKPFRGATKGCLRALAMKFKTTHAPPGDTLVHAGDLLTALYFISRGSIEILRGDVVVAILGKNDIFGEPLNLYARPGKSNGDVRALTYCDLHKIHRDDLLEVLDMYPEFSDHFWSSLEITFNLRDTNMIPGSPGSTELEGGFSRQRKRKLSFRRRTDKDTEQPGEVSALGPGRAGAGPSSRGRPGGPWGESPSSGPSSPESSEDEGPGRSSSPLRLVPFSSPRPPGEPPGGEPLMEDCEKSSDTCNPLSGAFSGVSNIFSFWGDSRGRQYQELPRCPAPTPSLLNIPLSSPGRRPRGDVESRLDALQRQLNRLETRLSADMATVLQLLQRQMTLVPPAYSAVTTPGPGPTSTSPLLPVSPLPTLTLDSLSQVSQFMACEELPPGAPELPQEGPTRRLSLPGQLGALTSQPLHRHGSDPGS

[16] = Drug uptake in rat liver at 10 mg/kg, po after 6 hrs; format: ADME, organism-based; design: dose 10 mg/kg, route oral; settings: read-out: Drug uptake
Outline: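 Rats dosed orally at 10 mg/kg; liver tissue concentration measured 6 h after dosing, reported in ng/g.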

EC50 (Hepatitis C virus [1]) [nM] | IC50 (Hepatitis C virus [2]) [nM] | AUC(0-t) at 24 h [3] [µM·h] | Structure (SMILES) | other results
60 | 3 | 12 | CCc1ccc2c(c1)c(-c1ccc[nH]c1=O)c(C(=O)NS(=O)(=O)C1CC1)n2Cc1cc(F)ccc1F | –
50 | 6 | 8 | CC(C)(C)c1ccc2c(c1)c(-c1ccc[nH]c1=O)c(C(=O)NS(=O)(=O)C1CC1)n2Cc1cc(F)ccc1F | –
280 | 7 | – | O=C(NS(=O)(=O)C1CC1)c1c(-c2ccc[nH]c2=O)c2cc(C(F)(F)F)c(F)cc2n1Cc1cc(F)ccc1F | –
100 | 17 | < 0.1 | Nc1cc(Cn2c(C(=O)O)c(-c3ccc[nH]c3=O)c3cc(C(F)(F)F)ccc32)ccn1 | –
100 | 47 | – | Nc1cc(Cn2c(C(=O)O)c(-c3ccc[nH]c3=O)c3cc(Br)ccc32)ccn1 | –
100 | 150 | – | CC/C=C/c1ccc2c(c1)c(-c1ccc[nH]c1=O)c(C(=O)O)n2Cc1cc(F)ccc1F | –
> 100000 | – | – | O=C(O)c1c(-c2ccccc2F)c2cc(Cl)ccc2n1Cc1ccccc1 | –
100 | 7000 | – | Nc1cc(Cn2c(C(=O)O)c(-c3ccc[nH]c3=O)c3cc(-c4cccc(=O)[nH]4)ccc32)ccn1 | –
100 | 9 | – | O=C(O)c1c(-c2ccc[nH]c2=O)c2cc(C(F)(F)F)ccc2n1Cc1ccccc1F | –
100 | 8 | – | O=C(O)c1c(-c2ccc[nH]c2=O)c2cc(CC(F)(F)F)ccc2n1Cc1cc(F)ccc1F | –
100 | 4 | – | CCc1ccc2c(c1)c(-c1ccc[nH]c1=O)c(C(=O)O)n2Cc1cc(F)ccc1F | –
100 | 7 | – | NC(=O)c1ccc(F)c(Cn2c(C(=O)O)c(-c3ccc[nH]c3=O)c3cc(C(F)(F)F)ccc32)c1 | –
200 | 10 | 11 | CCS(=O)(=O)NC(=O)c1c(-c2ccc[nH]c2=O)c2cc(C)ccc2n1Cc1cc(F)ccc1F | –
100 | 47 | – | Nc1cc(Cn2c(C(=O)O)c(-c3ccc[nH]c3=O)c3cc(Cl)c(Cl)cc32)ccn1 | –
100 | 79 | – | CCOc1ccc2c(c1)c(-c1ccc[nH]c1=O)c(C(=O)O)n2Cc1cc(F)ccc1F | –
80 | 6 | 4.6 | CCc1ccc2c(c1)c(-c1ccc[nH]c1=O)c(C(=O)NS(=O)(=O)CC)n2Cc1cc(F)ccc1F | –
100 | 67 | – | O=C(O)c1c(-c2ccc[nH]c2=O)c2cc(C(F)(F)F)ccc2n1Cc1ccc(OC(F)F)cc1 | –
– | 53 | – | Nc1cc(Cn2c(C(=O)O)c(-c3ccc[nH]c3=O)c3cc(Cl)ccc32)ccn1 | –
100 | 5 | – | Cc1cccc(Cn2c(C(=O)O)c(-c3ccc[nH]c3=O)c3cc(C(F)(F)F)ccc32)c1F | –
100 | 16 | – | Nc1cc(Cn2c(C(=O)O)c(-c3ccc[nH]c3=O)c3cc(OC(F)(F)F)ccc32)ccn1 | –
1100 | 8 | – | Cc1ccc2c(c1)c(-c1ccc[nH]c1=O)c(C(=O)O)n2Cc1cc(F)ccc1F | –
100 | 24 | – | O=C(O)c1c(-c2ccc[nH]c2=O)c2cc(OC(F)(F)F)ccc2n1Cc1cc(F)ccc1F | –
280 | 7 | 0.69 | Cc1cc2c(-c3ccc[nH]c3=O)c(C(=O)NS(=O)(=O)C3CC3)n(Cc3cc(F)ccc3F)c2cc1C(F)(F)F | –
100 | 25 | – | O=C(O)c1c(-c2ccc[nH]c2=O)c2cc(C(F)(F)F)ccc2n1Cc1ccc(F)cc1F | –
100 | 15 | – | COc1ccc2c(c1)c(-c1ccc[nH]c1=O)c(C(=O)O)n2Cc1cc(F)ccc1F | –

EC50 (Hepatitis C virus [1]) [nM] | IC50 (Hepatitis C virus [2]) [nM] | AUC(0-t) at 24 h [3] [µM·h] | Structure (SMILES) | other results
150 | 6 | 72 | CCc1ccc2c(c1)c(-c1ccc[nH]c1=O)c(C(=O)NS(C)(=O)=O)n2Cc1cc(F)ccc1F | –
100 | 65 | – | Nc1cc(Cn2c(C(=O)O)c(-c3ccc[nH]c3=O)c3cc(C4CC4)ccc32)ccn1 | –
490 | 7 | 22 | Cc1ccc2c(c1)c(-c1ccc[nH]c1=O)c(C(=O)NS(C)(=O)=O)n2Cc1cc(F)ccc1F | –
90 | 6 | 9.1 | Cc1ccc2c(c1)c(-c1ccc[nH]c1=O)c(C(=O)NS(=O)(=O)C1CC1)n2Cc1cc(F)ccc1F | –
100 | 750 | – | Nc1cc(Cn2c(C(=O)O)c(-c3ccc[nH]c3=O)c3c(Cl)c(Cl)ccc32)ccn1 | –
100 | 1400 | – | CS(=O)(=O)c1ccc2c(c1)c(-c1ccc[nH]c1=O)c(C(=O)O)n2Cc1ccnc(N)c1 | –
100 | 9 | – | Cc1ccccc1Cn1c(C(=O)O)c(-c2ccc[nH]c2=O)c2cc(C(F)(F)F)ccc21 | –
230 | 7 | 0.67 | O=C(NS(=O)(=O)C1CC1)c1c(-c2ccc[nH]c2=O)c2cc(CC(F)(F)F)ccc2n1Cc1cc(F)ccc1F | –
150 | 5 | – | Cc1cc2c(-c3ccc[nH]c3=O)c(C(=O)NS(=O)(=O)C3CC3)n(Cc3cc(F)ccc3F)c2cc1Cl | –
100 | 8 | – | CC(C)(C)c1ccc2c(c1)c(-c1ccc[nH]c1=O)c(C(=O)O)n2Cc1cc(F)ccc1F | –
100 | 25 | – | COc1ccc(Cn2c(C(=O)O)c(-c3ccc[nH]c3=O)c3cc(C(F)(F)F)ccc32)cc1 | –
100 | 4 | – | O=C(O)c1c(-c2ccc[nH]c2=O)c2cc(C(F)(F)F)ccc2n1Cc1cc(F)ccc1F | –
100 | 3 | – | O=C(O)c1c(-c2ccc[nH]c2=O)c2cc(Br)ccc2n1Cc1cc(F)ccc1F | –
90 | 7 | 6.8 | Cc1ccc2c(c1)c(-c1ccc[nH]c1=O)c(C(=O)NS(=O)(=O)C(C)C)n2Cc1cc(F)ccc1F | –
100 | 48 | – | C#Cc1ccc2c(c1)c(-c1ccc[nH]c1=O)c(C(=O)O)n2Cc1ccnc(N)c1 | –
50 | 3 | 4.8 | O=C(NS(=O)(=O)C1CC1)c1c(-c2ccc[nH]c2=O)c2cc(C(F)(F)F)ccc2n1Cc1cc(F)ccc1F | –
100 | 16 | – | Cc1ccc(Cn2c(C(=O)O)c(-c3ccc[nH]c3=O)c3cc(C(F)(F)F)ccc32)c(C)c1 | –
100 | 5 | 0.8 | CCc1ccc2c(c1)c(-c1ccc[nH]c1=O)c(C(=O)NS(=O)(=O)C(C)C)n2Cc1cc(F)ccc1F | –
20 | 8 | 14 | Cc1cc2c(-c3ccc[nH]c3=O)c(C(=O)NS(=O)(=O)C3CC3)n(Cc3cc(F)ccc3F)c2cc1F | IC50 (Cytochrome P450 3A4 [4]): > 20000 nM; IC50 (Cytochrome P450 2D6 [5]): > 20000 nM; IC50 (Cytochrome P450 2C19 [6]): > 20000 nM; IC50 (Cytochrome P450 2C9 [7]): > 20000 nM; IC50 (Cytochrome P450 2C9 [8]): > 20000 nM; hepatocyte CLint [9]: < 1 µL/min/1e6 cells; IC50 (Cytochrome P450 2C19 [10]): > 20000 nM; Papp A→B [11]: 3.5 ×10⁻⁶ cm/s; IC50 (Cytochrome P450 3A4 [12]): > 20000 nM; AUC(0-t) at 24 h [13]: 8 µM·h; IC50 (Cytochrome P450 2D6 [14]): > 20000 nM; inhibition (INH) [15]: Not Active; concentration at 6 h [16]: 5850 ng/g
60 | 5 | 6.4 | CCc1cc2c(-c3ccc[nH]c3=O)c(C(=O)NS(=O)(=O)C3CC3)n(Cc3cc(F)ccc3F)c2cc1F | –
100 | 9 | – | CC1(c2ccc3c(c2)c(-c2ccc[nH]c2=O)c(C(=O)O)n3Cc2cc(F)ccc2F)CC1 | –
100 | 330 | – | CC(=O)c1ccc2c(c1)c(-c1ccc[nH]c1=O)c(C(=O)O)n2Cc1ccnc(N)c1 | –
600 | 6 | 11 | CC1(c2ccc3c(c2)c(-c2ccc[nH]c2=O)c(C(=O)NS(=O)(=O)C2CC2)n3Cc2cc(F)ccc2F)CC1 | –
100 | 4000 | – | Nc1cc(Cn2c(C(=O)O)c(-c3ccc[nH]c3=O)c3c(Br)cccc32)ccn1 | –
100 | > 20000 | – | Nc1cc(Cn2c(C(=O)O)c(-c3ccc[nH]c3=O)c3cc(O)ccc32)ccn1 | –
